Measured values as given in ChEMBL document CHEMBL2424616, “Synthesis and antimicrobial activity of novel 5-(1-adamantyl)-2-aminomethyl-4-substituted-1,2,4-triazoline-3-thiones” (2013).
Converted amounts (≈) assume the structure as drawn.

Legend:
[1] = system: Staphylococcus aureus; assay: Antibacterial activity against Staphylococcus aureus IFO 3060 assessed as growth inhibition at 200 ug/disc after 24 hrs by agar disc-diffusion method; assay type: functional; conditions: IFO 3060, 24 h, read-out: DIZ
[2] = system: Escherichia coli; assay: Antibacterial activity against Escherichia coli IFO 3301 assessed as growth inhibition at 200 ug/disc after 24 hrs by agar disc-diffusion method; assay type: functional; conditions: IFO 3301, 24 h, read-out: DIZ
[3] = system: Bacillus subtilis; assay: Antibacterial activity against Bacillus subtilis IFO 3007 after 24 hrs by two fold dilution method; assay type: functional
[4] = system: Micrococcus luteus; assay: Antibacterial activity against Micrococcus luteus IFO 3232 after 24 hrs by two fold dilution method; assay type: functional
[5] = system: Bacillus subtilis; assay: Antibacterial activity against Bacillus subtilis IFO 3007 assessed as growth inhibition at 200 ug/disc after 24 hrs by agar disc-diffusion method; assay type: functional; conditions: IFO 3007, 24 h, read-out: DIZ
[6] = system: Staphylococcus aureus; assay: Antibacterial activity against Staphylococcus aureus IFO 3060 after 24 hrs by two fold dilution method; assay type: functional
[7] = system: Pseudomonas aeruginosa; assay: Antibacterial activity against Pseudomonas aeruginosa IFO 3448 assessed as growth inhibition at 200 ug/disc after 24 hrs by agar disc-diffusion method; assay type: functional; conditions: IFO 3448, 24 h, read-out: DIZ
[8] = system: Micrococcus luteus; assay: Antibacterial activity against Micrococcus luteus IFO 3232 assessed as growth inhibition at 200 ug/disc after 24 hrs by agar disc-diffusion method; assay type: functional; conditions: IFO 3232, 24 h, read-out: DIZ
[9] = system: Candida albicans; assay: Antifungal activity against Candida albicans IFO 0583 assessed as growth inhibition at 200 ug/disc after 48 hrs by agar disc-diffusion method; assay type: functional; conditions: IFO 0583, 48 h, read-out: DIZ
[10] = system: Escherichia coli; assay: microbe, parasite or virus in culture; conditions: IFO 3301, 24 h
[11] = system: Pseudomonas aeruginosa; assay: Antibacterial activity against Pseudomonas aeruginosa IFO 3448 after 24 hrs by two fold dilution method; assay type: functional
[12] = system: Staphylococcus aureus; assay: Antibacterial activity against Staphylococcus aureus IFO 3060 assessed as growth inhibition at 100 ug/disc after 24 hrs by agar disc-diffusion method; assay type: functional
Outline: (§1)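 Agar disc-diffusion on Mueller-Hinton agar. Sterile 8 mm filter-paper discs carrying 100 µg of agent were laid on the seeded agar. Plates were incubated at 37 °C, and growth-inhibition zone diameters were read after 24 h for bacteria.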

[13] = system: Micrococcus luteus; assay: Antibacterial activity against Micrococcus luteus IFO 3232 assessed as growth inhibition at 100 ug/disc after 24 hrs by agar disc-diffusion method; assay type: functional; outline: as §1
[14] = system: Bacillus subtilis; assay: Antibacterial activity against Bacillus subtilis IFO 3007 assessed as growth inhibition at 100 ug/disc after 24 hrs by agar disc-diffusion method; assay type: functional; outline: as §1
[15] = system: Pseudomonas aeruginosa; assay: Antibacterial activity against Pseudomonas aeruginosa IFO 3448 assessed as growth inhibition at 100 ug/disc after 24 hrs by agar disc-diffusion method; assay type: functional; outline: as §1
[16] = system: Escherichia coli; conditions: IFO 3301, 100 ug/disc
[17] = system: Candida albicans; assay: Antifungal activity against Candida albicans IFO 0583 after 24 hrs by two fold dilution method; assay type: functional; conditions: IFO 0583, 24 h
[18] = system: Candida albicans; assay: Antifungal activity against Candida albicans IFO 0583 assessed as growth inhibition at 100 ug/disc after 48 hrs by agar disc-diffusion method; assay type: functional; conditions: IFO 0583, 48 h, read-out: DIZ
[19] = system: Escherichia coli; assay: microbe, parasite or virus in culture; conditions: IFO 3301, 24 h, read-out: DIZ

| Compound | zone of inhibition at 200 µg/disc [1] [mm] | zone of inhibition at 200 µg/disc [2] [mm] | MIC ([3]; IFO 3007, 24 h) [µg/mL] | MIC ([4]; IFO 3232, 24 h) [µg/mL] | zone of inhibition at 200 µg/disc [5] [mm] | MIC ([6]; IFO 3060, 24 h) [µg/mL] | zone of inhibition at 200 µg/disc [7] [mm] | zone of inhibition at 200 µg/disc [8] [mm] | zone of inhibition at 200 µg/disc [9] [mm] | further results |
| --- | --- | --- | --- | --- | --- | --- | --- | --- | --- | --- |
| COc1ccccc1N1CCN(Cn2nc(C34CC5CC(CC(C5)C3)C4)n(C)c2=S)CC1 | 22 | 11 | 4 (≈ 8.82 µM) | 16 (≈ 35.3 µM) | 20 | 4 (≈ 8.82 µM) | < 10 | 19 | < 10 |  |
| Cn1c(C23CC4CC(CC(C4)C2)C3)nn(CN2CCN(c3cccc(C(F)(F)F)c3)CC2)c1=S | 30 | 19 | 0.5 (≈ 1.02 µM) | 4 (≈ 8.14 µM) | 33 | 0.5 (≈ 1.02 µM) | 21 | 28 | < 10 | MIC [10]: 16 µg/mL (≈ 32.5 µM); MIC ([11]; IFO 3448, 24 h): 8 µg/mL (≈ 16.3 µM) |
| CCN1CCN(Cn2nc(C34CC5CC(CC(C5)C3)C4)n(/N=C/c3ccccc3O)c2=S)CC1 | 26 | 16 | 0.5 (≈ 1.04 µM) | 2 (≈ 4.16 µM) | 30 | 1 (≈ 2.08 µM) | 11 | 24 | < 10 |  |
| FC(F)(F)c1ccc(NCn2nc(C34CC5CC(CC(C5)C3)C4)n(-c3ccc(Cl)cc3)c2=S)cc1 | 16 | 14 | 8 (≈ 15.4 µM) | 16 (≈ 30.8 µM) | 22 |  | 11 | 18 | < 10 |  |
| COc1ccccc1N1CCN(Cn2nc(C34CC5CC(CC(C5)C3)C4)n(/N=C/c3ccccc3O)c2=S)CC1 | 28 | 18 | 0.5 (≈ 0.895 µM) | 2 (≈ 3.58 µM) | 33 | 0.5 (≈ 0.895 µM) | 12 | 25 | < 10 | MIC [10]: 8 µg/mL (≈ 14.3 µM) |
| GENTAMICIN |  |  |  |  |  |  |  |  |  | inhibition zone (IZ) [12]: 26 mm; MIC [3]: 2 µg/mL; MIC [4]: 2 µg/mL; inhibition zone (IZ) [13]: 18 mm; inhibition zone (IZ) [14]: 25 mm; MIC [11]: 1 µg/mL; inhibition zone (IZ) [15]: 19 mm; MIC [6]: 2 µg/mL; IZ [16]: 20 mm |
| Clc1ccccc1C(c1ccccc1)(c1ccccc1)n1ccnc1 [CLOTRIMAZOLE] |  |  |  |  |  |  |  |  |  | MIC [17]: 2 µg/mL (≈ 5.8 µM); zone of inhibition at 100 µg/disc [18]: 21 mm |
| CC1(C)S[C@@H]2[C@H](NC(=O)[C@H](N)c3ccccc3)C(=O)N2[C@H]1C(=O)O [AMPICILLIN] |  |  | 0.5 (≈ 1.43 µM) | 2 (≈ 5.72 µM) |  | 2 (≈ 5.72 µM) |  |  |  | zone of inhibition at 100 µg/disc ([12]; IFO 3060, 24 h, read-out: DIZ): 23 mm; zone of inhibition at 100 µg/disc ([13]; IFO 3232, 24 h, read-out: DIZ): 19 mm; zone of inhibition at 100 µg/disc ([14]; IFO 3007, 24 h, read-out: DIZ): 21 mm; MIC ([11]; IFO 3448, 24 h): 2 µg/mL (≈ 5.72 µM); zone of inhibition at 100 µg/disc ([15]; IFO 3448, 24 h, read-out: DIZ): 16 mm; zone of inhibition at 100 µg/disc [19]: 17 mm |
| COc1ccccc1N1CCN(Cn2nc(C34CC5CC(CC(C5)C3)C4)n(/N=C/c3ccc(O)cc3)c2=S)CC1 | 30 | 16 | 1 (≈ 1.79 µM) | 16 (≈ 28.6 µM) | 29 | 1 (≈ 1.79 µM) | 14 | 18 | < 10 |  |
| Oc1ccc(/C=N/n2c(C34CC5CC(CC(C5)C3)C4)nn(CN3CCN(c4ccccc4)CC3)c2=S)cc1 | 22 | 16 | 4 (≈ 7.57 µM) | 16 (≈ 30.3 µM) | 22 | 4 (≈ 7.57 µM) | < 10 | 19 | < 10 |  |
| Oc1ccccc1/C=N/n1c(C23CC4CC(CC(C4)C2)C3)nn(CN2CCN(c3ccccc3)CC2)c1=S | 22 | 14 | 4 (≈ 7.57 µM) | 16 (≈ 30.3 µM) | 25 | 8 (≈ 15.1 µM) | 12 | 18 | < 10 |  |
| CCN1CCN(Cn2nc(C34CC5CC(CC(C5)C3)C4)n(/N=C/c3ccc(O)cc3)c2=S)CC1 | 30 | 17 | 1 (≈ 2.08 µM) | 2 (≈ 4.16 µM) | 29 | 1 (≈ 2.08 µM) | 13 | 25 | < 10 |  |
